# Data: ChEMBL document CHEMBL5143669, “Stapled peptides as scaffolds for developing radiotracers for intracellular targets: Preliminary evaluation of a radioiodinated MDM2-binding stapled peptide in the SJSA-1 osteosarcoma model” (Bioorg Med Chem Lett, 2022)
# Experiments:
# [1] = Lipophilicity, logD of the compound using n-octanol and phosphate-buffered saline at pH 7.4 by the shake flask method; format: physicochemical
# In short: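 Shake-flask partition of the 125I-labeled peptide between n-octanol and PBS pH 7.4; logD from n = 4.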
# [2] = Drug uptake in MDM2-amplified human SJSA-1 cells expressing wild type p53 at 5 to 50 uM incubated for 30 mins; format: ADME, cell-based; settings: sjsa-1, 0.5 h, dose 5-50 µM
# In short: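 For uptake kinetics, SJSA-1 cells in serum-free RPMI-1640 were incubated 30–120 min with 125I-labeled peptide, with or without 50 μM unlabeled parent peptide. Cells were washed with PBS and lysed, and uptake was normalized to protein (%/mg protein). Triplicates, mean ± SD.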
# [3] = Drug uptake in MDM2-amplified human SJSA-1 cells expressing wild type p53 assessed as released into supernatant incubated for 0.5 hrs subsequently re-incubating the cells with fresh medium for up to 2 hrs; format: ADME, cell-based; settings: sjsa-1, 0.5 h
# In short: (§1)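 SJSA-1 cells were loaded with 125I-labeled peptide for 1 h, then reincubated in fresh medium for 0.5–2 h. Cell-retained activity and cumulative release into the supernatant were expressed as percentage of initially bound activity.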
# [4] = Drug uptake in MDM2-amplified human SJSA-1 cells expressing wild type p53 assessed as initially bound radioactivity incubated for 2 hrs subsequently re-incubating the cells with fresh medium for up to 2 hrs; format: ADME, cell-based; settings: sjsa-1, 2 h; in short: as §1
# [5] = Biodistribution in Liver of athymic mouse xenografted with human SJSA-1 cells at 166.5 kBq, iv after 30 mins by automated gamma counting method; format: ADME, organism-based; settings: in vivo, 0.5 h
# In short: (§2)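 125I-labeled peptide (166.5 kBq in 100 μL) was injected via tail vein into athymic mice bearing flank SJSA-1 xenografts, n = 5 per time point. Tumors, blood and major organs were gamma-counted at 0.5, 2, 6 and 24 h post-injection. Values are %ID/g.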
# [6] = Biodistribution in Kidney of athymic mouse xenografted with human SJSA-1 cells at 166.5 kBq, iv after 30 mins by automated gamma counting method; format: ADME, organism-based; settings: in vivo, 0.5 h; in short: as §2
# [7] = Biodistribution in Small intestine of athymic mouse xenografted with human SJSA-1 cells at 166.5 kBq, iv after 30 mins by automated gamma counting method; format: ADME, organism-based; settings: in vivo, 0.5 h; in short: as §2
# [8] = Biodistribution in Large intestine of athymic mouse xenografted with human SJSA-1 cells at 166.5 kBq, iv after 30 mins by automated gamma counting method; format: ADME, organism-based; settings: in vivo, 0.5 h; in short: as §2
# [9] = Biodistribution in Thyroid of athymic mouse xenografted with human SJSA-1 cells at 166.5 kBq, iv after 30 mins by automated gamma counting method; format: ADME, organism-based, Thyroid gland; settings: in vivo, 0.5 h
# In short: (§3)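 Athymic mice bearing flank SJSA-1 xenografts received 125I-SIB-labeled peptide (166.5 kBq, 100 μL) by tail vein; groups of five per time point. Tumor, blood and organs were taken at 0.5–24 h and counted by gamma counter; values expressed as %ID/g.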
# [10] = Biodistribution in Blood of athymic mouse xenografted with human SJSA-1 cells at 166.5 kBq, iv after 30 mins by automated gamma counting method; format: ADME, organism-based; settings: in vivo, 0.5 h; in short: as §2
# [11] = Biodistribution in Tumor of athymic mouse xenografted with human SJSA-1 cells at 166.5 kBq, iv after 30 mins by automated gamma counting method; format: ADME, organism-based, Neoplasm; settings: in vivo, 0.5 h; in short: as §3
# [12] = Biodistribution in Skin of athymic mouse xenografted with human SJSA-1 cells at 166.5 kBq, iv after 30 mins by automated gamma counting method; format: ADME, organism-based, Skin of body; settings: in vivo, 0.5 h; in short: as §2
# [13] = Biodistribution in Brain of athymic mouse xenografted with human SJSA-1 cells at 166.5 kBq, iv after 30 mins by automated gamma counting method; format: ADME, organism-based; settings: in vivo, 0.5 h; in short: as §2
# [14] = Biodistribution in Lung of athymic mouse xenografted with human SJSA-1 cells at 166.5 kBq, iv after 2 hrs by automated gamma counting method; format: ADME, organism-based; settings: in vivo; in short: as §2
# [15] = Biodistribution in Heart of athymic mouse xenografted with human SJSA-1 cells at 166.5 kBq, iv after 2 hrs by automated gamma counting method; format: ADME, organism-based; settings: in vivo; in short: as §2
# [16] = Biodistribution in Kidney of athymic mouse xenografted with human SJSA-1 cells at 166.5 kBq, iv after 2 hrs by automated gamma counting method; format: ADME, organism-based; settings: in vivo; in short: as §2
# [17] = Biodistribution in Muscle of athymic mouse xenografted with human SJSA-1 cells at 166.5 kBq, iv after 2 hrs by automated gamma counting method; format: ADME, organism-based, Muscle tissue; settings: in vivo; in short: as §2
# [18] = Biodistribution in Blood of athymic mouse xenografted with human SJSA-1 cells at 166.5 kBq, iv after 2 hrs by automated gamma counting method; format: ADME, organism-based; settings: in vivo; in short: as §2
# [19] = Biodistribution in Bone of athymic mouse xenografted with human SJSA-1 cells at 166.5 kBq, iv after 2 hrs by automated gamma counting method; format: ADME, organism-based, Bone element; settings: in vivo; in short: as §2
# [20] = Biodistribution in Skin of athymic mouse xenografted with human SJSA-1 cells at 166.5 kBq, iv after 2 hrs by automated gamma counting method; format: ADME, organism-based, Skin of body; settings: in vivo; in short: as §2
# [21] = Biodistribution in Brain of athymic mouse xenografted with human SJSA-1 cells at 166.5 kBq, iv after 2 hrs by automated gamma counting method; format: ADME, organism-based; settings: in vivo; in short: as §2
# [22] = Biodistribution in Kidney of athymic mouse xenografted with human SJSA-1 cells at 166.5 kBq, iv after 6 hrs by automated gamma counting method; format: ADME, organism-based; settings: in vivo; in short: as §2
# [23] = Biodistribution in Small intestine of athymic mouse xenografted with human SJSA-1 cells at 166.5 kBq, iv after 6 hrs by automated gamma counting method; format: ADME, organism-based; settings: in vivo; in short: as §2
# [24] = Biodistribution in Large intestine of athymic mouse xenografted with human SJSA-1 cells at 166.5 kBq, iv after 6 hrs by automated gamma counting method; format: ADME, organism-based; settings: in vivo; in short: as §2
# [25] = Biodistribution in Thyroid of athymic mouse xenografted with human SJSA-1 cells at 166.5 kBq, iv after 6 hrs by automated gamma counting method; format: ADME, organism-based, Thyroid gland; settings: in vivo; in short: as §3
# [26] = Biodistribution in Muscle of athymic mouse xenografted with human SJSA-1 cells at 166.5 kBq, iv after 6 hrs by automated gamma counting method; format: ADME, organism-based, Muscle tissue; settings: in vivo; in short: as §2
# [27] = Biodistribution in Blood of athymic mouse xenografted with human SJSA-1 cells at 166.5 kBq, iv after 6 hrs by automated gamma counting method; format: ADME, organism-based; settings: in vivo; in short: as §2
# [28] = Biodistribution in Tumor of athymic mouse xenografted with human SJSA-1 cells at 166.5 kBq, iv after 6 hrs by automated gamma counting method; format: ADME, organism-based, Neoplasm; settings: in vivo; in short: as §3
# [29] = Biodistribution in Bone of athymic mouse xenografted with human SJSA-1 cells at 166.5 kBq, iv after 6 hrs by automated gamma counting method; format: ADME, organism-based, Bone element; settings: in vivo; in short: as §2
# [30] = Biodistribution in Skin of athymic mouse xenografted with human SJSA-1 cells at 166.5 kBq, iv after 6 hrs by automated gamma counting method; format: ADME, organism-based, Skin of body; settings: in vivo; in short: as §2
# [31] = Biodistribution in Lung of athymic mouse xenografted with human SJSA-1 cells at 166.5 kBq, iv after 24 hrs by automated gamma counting method; format: ADME, organism-based; settings: in vivo; in short: as §2
# [32] = Biodistribution in Kidney of athymic mouse xenografted with human SJSA-1 cells at 166.5 kBq, iv after 24 hrs by automated gamma counting method; format: ADME, organism-based; settings: in vivo; in short: as §2
# [33] = Biodistribution in Stomach of athymic mouse xenografted with human SJSA-1 cells at 166.5 kBq, iv after 24 hrs by automated gamma counting method; format: ADME, organism-based; settings: in vivo; in short: as §3
# [34] = Biodistribution in Tumor of athymic mouse xenografted with human SJSA-1 cells at 166.5 kBq, iv after 24 hrs by automated gamma counting method; format: ADME, organism-based, Neoplasm; settings: in vivo; in short: as §3
# [35] = Biodistribution in Brain of athymic mouse xenografted with human SJSA-1 cells at 166.5 kBq, iv after 24 hrs by automated gamma counting method; format: ADME, organism-based; settings: in vivo; in short: as §2
structure (smiles),measurement,setting,value
CC(=O)NC(CCCCNC(=O)c1cccc([125I])c1)C(=O)NCCCCCC(=O)N[C@H](C(=O)N[C@@H](CO)C(=O)N[C@@H](Cc1ccccc1)C(=O)N[C@@]1(C)CCCCCC/C=C/CCC[C@@](C)(C(=O)N[C@@H](CCC(=O)O)C(=O)N[C@@H](CC(N)=O)C(=O)N[C@@H](Cc2ccccc2)C(N)=O)NC(=O)[C@H](CC(C)C)NC(=O)[C@H](CC(C)C)NC(=O)[C@H](C)NC(=O)[C@H](Cc2c[nH]c3ccccc23)NC(=O)[C@H](Cc2ccc(O)cc2)NC(=O)[C@H](CCC(=O)O)NC1=O)[C@@H](C)O (stereo not given in full),logD,[1],1.45
same,Drug uptake,[2],104 %/mg protein
same,Drug uptake,[3],16.9%
same,Drug uptake,[4],62%
same,Drug uptake,[5],13.52 % ID/g
same,Drug uptake,[6],3.06 % ID/g
same,Drug uptake,[7],0.43 % ID/g
same,Drug uptake,[8],0.06 % ID/g
same,Drug uptake,[9],0.89 % ID/g
same,Drug uptake,[10],8.33 % ID/g
same,Drug uptake,[11],1.8 % ID/g
same,Drug uptake,[12],0.57 % ID/g
same,Drug uptake,[13],0.24 % ID/g
same,Drug uptake,[14],2.72 % ID/g
same,Drug uptake,[15],2.44 % ID/g
same,Drug uptake,[16],2.54 % ID/g
same,Drug uptake,[17],0.24 % ID/g
same,Drug uptake,[18],6.84 % ID/g
same,Drug uptake,[19],0.33 % ID/g
same,Drug uptake,[20],0.88 % ID/g
same,Drug uptake,[21],0.25 % ID/g
same,Drug uptake,[22],2.5 % ID/g
same,Drug uptake,[23],3.84 % ID/g
same,Drug uptake,[24],4.44 % ID/g
same,Drug uptake,[25],1.19 % ID/g
same,Drug uptake,[26],0.25 % ID/g
same,Drug uptake,[27],5.12 % ID/g
same,Drug uptake,[28],2.11 % ID/g
same,Drug uptake,[29],0.29 % ID/g
same,Drug uptake,[30],1.22 % ID/g
same,Drug uptake,[31],0.33 % ID/g
same,Drug uptake,[32],0.63 % ID/g
same,Drug uptake,[33],0.84 % ID/g
same,Drug uptake,[34],0.36 % ID/g
same,Drug uptake,[35],0.02 % ID/g
